Measured values from ChEMBL document CHEMBL5678802, “Small-molecule p21-activated kinase inhibitor PF-3758309 is a potent inhibitor of oncogenic signaling and tumor growth” (Proc Natl Acad Sci U S A, 2010).
Activity calls are given as the source filed them. No cut-off for these calls is given here.

Tests used:
NCI-H526 = assay: Antiproliferative activity against human NCI-H526 cells assessed as inhibition of cell proliferation incubated for 3 days by CellTiter-Glo Luminescent Cell Viability Assay; type: functional, cell-based; conditions: NCI-H526, 72 h
In short: (§1)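 Cells of each line were plated in 384-well plates on day 1 and exposed to compound from day 2 for 3 days. On day 5 all medium was aspirated. Viable cell number was read by CellTiter-Glo luminescence, which quantifies cellular ATP.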

NCI-H520 = assay: Antiproliferative activity against human NCI-H520 cells assessed as inhibition of cell proliferation incubated for 3 days by CellTiter-Glo Luminescent Cell Viability Assay; type: functional, cell-based; conditions: NCI-H520, 72 h; in short: as §1
NCI-H1975 = assay: Antiproliferative activity against human NCI-H1975 cells assessed as inhibition of cell proliferation incubated for 3 days by CellTiter-Glo Luminescent Cell Viability Assay; type: functional, cell-based; conditions: NCI-H1975, 72 h
In short: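 Cancer cell lines seeded in 384-well plates on day 1; compound added on day 2 and incubated 3 days. On day 5 media aspirated and viable cells quantified by ATP content using CellTiter-Glo luminescence; dose-dependent proliferation effects determined.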

NCI-H23 [1] = assay: Antiproliferative activity against human NCI-H23 cells assessed as inhibition of cell proliferation incubated for 3 days by CellTiter-Glo Luminescent Cell Viability Assay; type: functional, cell-based; conditions: NCI-H23, 72 h; in short: as §1
PaTu 8988t = assay: Antiproliferative activity against human PaTu 8988t cells assessed as inhibition of cell proliferation incubated for 3 days by CellTiter-Glo Luminescent cell viability assay; type: functional, cell-based; conditions: 72 h; in short: as §1
Panc 04.03 = assay: Antiproliferative activity against human Panc 04.03 cells assessed as inhibition of cell proliferation incubated for 3 days by CellTiter-Glo Luminescent Cell Viability Assay; type: functional, cell-based; conditions: Panc 04.03, 72 h; in short: as §1
COLO 205 = assay: Inhibition of anchorage independent cell growth in human COLO 205 cells incubated for 6 days by Alamar blue reagent based fluorescence plate reader analysis; type: functional; conditions: COLO 205, 144 h
In short: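 Soft-agar colony formation: bottom layer 0.5% agar (2× DMEM with 1% agarose, 1:1), top layer 0.35% agar holding 4,000 cells; layers set 20–30 min at room temperature, then 1× DMEM containing compound added on top. Incubated 6 days; Alamar blue added and fluorescence read at 540 nm.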

NCI-H1993 = assay: Inhibition of anchorage independent cell growth in human NCI-H1993 cells incubated for 6 days by Alamar blue reagent based fluorescence plate reader analysis; type: functional; conditions: NCI-H1993, 144 h
NCI-H23 [2] = assay: Inhibition of anchorage independent cell growth in human NCI-H23 cells incubated for 6 days by Alamar blue reagent based fluorescence plate reader analysis; type: functional; conditions: NCI-H23, 144 h
NCI-H358 = assay: Inhibition of anchorage independent cell growth in human NCI-H358 cells incubated for 6 days by Alamar blue reagent based fluorescence plate reader analysis; type: functional; conditions: NCI-H358, 144 h
HCC1806 = assay: Antiproliferative activity against human HCC1806 cells assessed as inhibition of cell proliferation incubated for 3 days by CellTiter-Glo Luminescent Cell Viability Assay; type: functional, cell-based; conditions: HCC1806, 72 h
In short: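 Cancer cell lines seeded in 384-well plates on day 1; compound added on day 2 and left for 3 days. On day 5 all medium was aspirated, and viable cells were quantified by CellTiter-Glo luminescence, which measures cellular ATP. Dose-dependent effects on proliferation were determined.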

HCT-116 [3] = assay: Inhibition of anchorage independent cell growth in human HCT-116 cells incubated for 6 days by Alamar blue reagent based fluorescence plate reader analysis; type: functional; conditions: HCT-116, 144 h
[4] = Cytotoxicity against primary hepatocyte (unknown origin) assessed as inhibition of cell proliferation incubated for 3 days by CellTiter-Glo Luminescent Cell Viability Assay; type: toxicity, cell-based; conditions: primary hepatocytes
[5] = biological target: T1, Ribosomal protein S6 kinase alpha-3 (Homo sapiens, UniProt P51812); assay: Inhibition of human RSK2 in presence of ATP relative to control; conditions: concentration not given here
[6] = biological target: Tyrosine-protein kinase Fyn (Homo sapiens, UniProt P06241); assay: Inhibition of human FYN in presence of ATP relative to control; conditions: concentration not given here
[7] = biological target: Protein kinase C gamma type (Homo sapiens, UniProt P05129); assay: Inhibition of human PKCgamma assessed as inhibition constant in presence of ATP
[8] = biological target: T1, Ribosomal protein S6 kinase alpha-3; assay: Inhibition of human RSK2 in presence of ATP
[9] = biological target: Proto-oncogene tyrosine-protein kinase Src (Homo sapiens, UniProt P12931); assay: Inhibition of human SRC in presence of ATP
HEK293 = assay: Inhibition of YFP/YFP variant coding sequence fused Mnk1/p38alpha (unknown origin) expressed in HEK293 cells incubated for 8 to 24 hrs by fluorescence based analysis; type: cell-based; conditions: Homo sapiens, time 8-24 hrs
HCT-116 [10] = assay: Antitumor activity against human HCT-116 cells xenografted in nude mouse assessed as tumor growth inhibition at 15 mg/kg, po administered twice daily for 9 to 18 days relative to control; type: functional; conditions: time 9-18 day, read-out: TGI
GTL 16 cell line = assay: Antitumor activity against human GTL-16 cell line xenografted in nude mouse assessed as tumor growth inhibition at 20 mg/kg, po administered once daily for 9 to 18 days relative to control; type: functional; conditions: time 9-18 day, read-out: TGI
In short: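 Tumor cells were implanted s.c. into the right flank of female nu/nu nude mice aged 6–8 weeks. Animals were randomized into treatment groups once tumors were established (example: day 8 postimplant, about 170 mm3, animals >22 g). Compound in 0.5% methylcellulose was given by oral gavage. Tumors were measured with calipers two to three times per week.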

HCT-116 [11] = assay: Antitumor activity against human HCT-116 cells xenografted in nude mouse assessed as inhibition of [3H]FLT uptake at 15 mg/kg, po administered twice a day for 6 days and measured after 2 hrs post [3H]FLT administration by scintillation counter analysis relative to control; type: functional; conditions: HCT-116, 144 h, time 6 day
In short: (§2)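 HCT116 xenograft mice (tumors 300–350 mm3, n = 5 per group) received oral vehicle or compound, with harvests on days 2, 3 and 6. Isoflurane-anesthetized mice were given [3H]FLT (15 nCi/g, i.p.) 2 h before killing. Tumor and liver were weighed, solubilized and scintillation-counted. SUV = C/(ID/W), and uptake is reported as the tumor-to-liver SUV ratio.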

HCT-116 [12] = assay: Antitumor activity against human HCT-116 cells xenografted in nude mouse assessed as inhibition of [3H]FLT uptake at 25 mg/kg, po administered once a day for 1 day and measured after 2 hrs post [3H]FLT administration by scintillation counter analysis relative to control; type: functional; conditions: HCT-116, 24 h; in short: as §2
HCT-116 [13] = assay: Antitumor activity against human HCT-116 cells xenografted in nude mouse assessed as reduction in total Myc level at 15 to 150 mg/kg/day administered via pump for 18 hrs by Reverse-Phase protein array analysis; type: functional, organism-based; conditions: dose 15-150 mg/kg/day

T1 sequence (P51812 whole entry): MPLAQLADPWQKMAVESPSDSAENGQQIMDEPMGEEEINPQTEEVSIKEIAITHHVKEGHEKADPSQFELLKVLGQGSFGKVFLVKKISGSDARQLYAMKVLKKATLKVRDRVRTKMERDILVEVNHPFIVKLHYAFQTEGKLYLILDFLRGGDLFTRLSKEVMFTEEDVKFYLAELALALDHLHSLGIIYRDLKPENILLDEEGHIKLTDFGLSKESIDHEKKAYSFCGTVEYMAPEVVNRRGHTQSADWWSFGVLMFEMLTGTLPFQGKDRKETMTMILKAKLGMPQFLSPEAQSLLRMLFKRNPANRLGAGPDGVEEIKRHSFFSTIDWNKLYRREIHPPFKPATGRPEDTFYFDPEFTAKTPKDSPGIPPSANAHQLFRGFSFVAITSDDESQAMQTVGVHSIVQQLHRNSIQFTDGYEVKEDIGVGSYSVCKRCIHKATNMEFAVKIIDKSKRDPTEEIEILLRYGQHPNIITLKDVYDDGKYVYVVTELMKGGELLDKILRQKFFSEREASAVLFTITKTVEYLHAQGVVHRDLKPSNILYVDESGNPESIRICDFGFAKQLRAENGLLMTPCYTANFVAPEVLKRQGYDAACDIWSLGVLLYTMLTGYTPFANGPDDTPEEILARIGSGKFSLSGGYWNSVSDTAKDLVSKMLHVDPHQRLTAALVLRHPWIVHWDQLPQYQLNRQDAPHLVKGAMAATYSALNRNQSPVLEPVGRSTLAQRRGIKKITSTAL
Sequence of Proto-oncogene tyrosine-protein kinase Src (P12931 2-536 limits assumed): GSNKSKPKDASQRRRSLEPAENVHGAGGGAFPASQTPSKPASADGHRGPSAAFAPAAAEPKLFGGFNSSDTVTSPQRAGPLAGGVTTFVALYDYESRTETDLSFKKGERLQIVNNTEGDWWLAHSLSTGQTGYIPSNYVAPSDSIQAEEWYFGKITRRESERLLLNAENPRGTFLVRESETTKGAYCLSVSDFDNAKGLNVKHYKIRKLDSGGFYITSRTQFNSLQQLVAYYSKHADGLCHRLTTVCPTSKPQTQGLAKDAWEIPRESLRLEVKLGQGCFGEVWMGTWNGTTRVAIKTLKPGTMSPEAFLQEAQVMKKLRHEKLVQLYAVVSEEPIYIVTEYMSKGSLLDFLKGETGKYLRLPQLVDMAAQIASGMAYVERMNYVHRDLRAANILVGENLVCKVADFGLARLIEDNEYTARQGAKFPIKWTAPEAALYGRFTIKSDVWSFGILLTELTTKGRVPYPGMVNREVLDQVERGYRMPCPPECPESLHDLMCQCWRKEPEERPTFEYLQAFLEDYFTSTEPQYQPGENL
Sequence of Tyrosine-protein kinase Fyn (P06241 2-537 limits assumed): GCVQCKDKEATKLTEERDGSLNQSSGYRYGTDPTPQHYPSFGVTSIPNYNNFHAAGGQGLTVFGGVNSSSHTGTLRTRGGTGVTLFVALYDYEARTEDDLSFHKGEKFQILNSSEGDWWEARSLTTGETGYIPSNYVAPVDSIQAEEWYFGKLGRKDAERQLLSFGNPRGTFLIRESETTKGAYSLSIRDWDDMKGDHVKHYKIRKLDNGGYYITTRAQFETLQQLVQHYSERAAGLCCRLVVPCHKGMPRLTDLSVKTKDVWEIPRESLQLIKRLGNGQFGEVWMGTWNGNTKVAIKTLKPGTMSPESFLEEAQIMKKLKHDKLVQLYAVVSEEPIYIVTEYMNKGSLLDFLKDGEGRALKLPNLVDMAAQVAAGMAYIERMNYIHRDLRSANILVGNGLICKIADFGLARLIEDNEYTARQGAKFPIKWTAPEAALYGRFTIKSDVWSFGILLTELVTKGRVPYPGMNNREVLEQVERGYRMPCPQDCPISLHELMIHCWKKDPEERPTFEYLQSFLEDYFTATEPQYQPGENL

IC50 (NCI-H526): 1.4 nM
IC50 (NCI-H520): 5.6 nM
IC50 (NCI-H1975): 17 nM
IC50 (NCI-H23 [1]): 25 nM
IC50 (Panc 04.03): 347 nM
IC50 (COLO 205): 140 nM
IC50 (NCI-H1993): 11.9 nM
IC50 (NCI-H23 [2]): 3.45 nM
IC50 (NCI-H358): 7.7 nM
IC50 (HCC1806): 1.2 nM
IC50 (HCT-116 [3]): 0.24 nM
inhibition [5]: 101%
inhibition [6]: 95%
Ki [7]: 43 nM
IC50 [8]: 2 nM
IC50 [9]: 55 nM
SMILES: Cc1nc(Nc2n[nH]c3c2CN(C(=O)N[C@H](CN(C)C)c2ccccc2)C3(C)C)c2sccc2n1 [PF-03758309]
IC50 (PaTu 8988t): 73 nM
IC50 at 3 days [4]: > 1000 nM
inhibition (HEK293): Active
inhibition in vivo at 15 mg/kg (HCT-116 [10]): 79%
inhibition in vivo at 20 mg/kg (GTL 16 cell line): 28%
inhibition in vivo at 15 mg/kg (HCT-116 [11]): 32.5%
inhibition in vivo at 25 mg/kg (HCT-116 [12]): 33.8%
Activity (HCT-116 [13]): Active
